A word on the Ki: it is the dissociation constant of the complex between target and ligand, obtained from inhibition or displacement. A word on the IC50: it is the concentration needed to halve the response being measured.

Active and inactive are the calls of the source. No cut-off for these calls is given here.

The source of these data is ChEMBL document CHEMBL2021918, “Discovery of S-444823, a potent CB1/CB2 dual agonist as an antipruritic agent” (Bioorg Med Chem Lett, 2012).

The target of data set [1] is T1, Cannabinoid receptor 1 (Homo sapiens, UniProt P21554). Nature of the data set: Displacement of [3H]CP55940 from human CB1 receptor membrane fractions. Put shortly: (§1)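 Membranes from confluent recombinant hCB1 or hCB2 cells: sonicated on ice in 20 mM Tris–HCl pH 7.4, 2 mM EDTA, 0.25 M sucrose with protease inhibitor; spun 3000 rpm 10 min, then supernatant 100,000 g 60 min at 4 °C; pellets stored at −80 °C. Radioligand [3H]-CP55940; its Kd per membrane set by Scatchard analysis.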
T1 sequence (P21554 whole entry): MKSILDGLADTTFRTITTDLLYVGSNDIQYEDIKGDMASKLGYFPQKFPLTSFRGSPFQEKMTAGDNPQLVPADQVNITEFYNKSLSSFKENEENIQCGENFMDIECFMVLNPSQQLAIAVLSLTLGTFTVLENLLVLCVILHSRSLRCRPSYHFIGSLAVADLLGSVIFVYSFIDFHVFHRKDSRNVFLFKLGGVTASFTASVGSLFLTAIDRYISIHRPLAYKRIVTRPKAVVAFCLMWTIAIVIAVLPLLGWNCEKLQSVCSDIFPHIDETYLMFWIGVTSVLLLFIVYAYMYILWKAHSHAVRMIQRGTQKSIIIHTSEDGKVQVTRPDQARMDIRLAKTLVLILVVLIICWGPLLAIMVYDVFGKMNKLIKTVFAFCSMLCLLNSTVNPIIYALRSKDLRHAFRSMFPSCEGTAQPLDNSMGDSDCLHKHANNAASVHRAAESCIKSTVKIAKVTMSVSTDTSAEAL
In general terms: Loss of bound radioactivity is the signal in a displacement assay; it reports binding, not function.

The target in data set [2] is T2, Cannabinoid receptor 2 (Homo sapiens, UniProt P34972). Nature of the data set: Displacement of [3H]CP55940 from human CB2 receptor membrane fractions. An outline of the steps: as §1
T2 sequence (P34972 whole entry): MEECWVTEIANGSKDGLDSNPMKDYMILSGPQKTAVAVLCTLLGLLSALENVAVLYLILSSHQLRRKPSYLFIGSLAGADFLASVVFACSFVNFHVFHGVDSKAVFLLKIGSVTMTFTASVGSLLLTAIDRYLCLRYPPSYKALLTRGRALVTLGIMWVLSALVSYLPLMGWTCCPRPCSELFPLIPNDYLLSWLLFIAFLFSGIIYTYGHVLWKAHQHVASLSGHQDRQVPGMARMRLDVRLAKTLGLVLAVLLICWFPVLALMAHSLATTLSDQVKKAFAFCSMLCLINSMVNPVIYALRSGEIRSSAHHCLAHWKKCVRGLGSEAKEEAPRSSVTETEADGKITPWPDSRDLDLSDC
The target in data set [3] is T1, Cannabinoid receptor 1. Description: Agonist activity at human CB1 receptor expressed in CHO cells assessed as inhibition of forskolin-induced cAMP levels after 20 mins. The format is functional, cell-based. In general terms: Changes in cAMP serve as a functional read-out for many G protein-coupled receptors.
Data set [4] concerns the target T2, Cannabinoid receptor 2. Description: Agonist activity at human CB2 receptor expressed in CHO cells assessed as inhibition of forskolin-induced cAMP levels after 20 mins. Type of data set: functional, cell-based. An outline of the steps: (§2)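 hCB2-expressing CHO cells in 24-well plates, exposed to compounds 20 min at 37 °C in Hanks'/20 mM HEPES buffer with 0.1 mM IBMX, 0.2 mM Ro20-1724, 0.1% BSA; forskolin 4 µM then added for 45 min at 37 °C; cellular cAMP quantified by kit.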

The target of data set [5] is T1, Cannabinoid receptor 1. Nature of the data set: Partial agonist activity at human CB1 receptor expressed in CHO cells assessed as inhibition of forskolin-induced cAMP levels after 20 mins. The format is functional, cell-based.
Data set [6] has as its target T2, Cannabinoid receptor 2. Description: Partial agonist activity at human CB2 receptor expressed in CHO cells assessed as inhibition of forskolin-induced cAMP levels after 20 mins. Type of data set: functional, cell-based. Put shortly: as §2
Data set [7] is filed under the species Mus musculus. Nature of the data set: Antipruritic activity against Crj:CD-1 ICR mouse assessed as inhibition of Compound 48/80-induced scratching behaviour at 1 % compound painted on shaven back 15 mins before challenge measured for 30 mins relative to control. Type of data set: functional.
Data set [8] deals with Mus musculus. Nature of the data set: Toxicity in mouse assessed as catalepsy at 0.1 to 1 mg/kg, iv measured at 15 mins post compound administration. The format is organism-based. Also on record: dose 0.1-1 mg/kg, route intravenous. Conditions: in vivo, 0.25 h. An outline of the steps:
(§3)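 ICR mice, n = 3 per dose, given compound iv in tail vein at 0.1 and 1.0 mg/kg, dissolved in MDAA and PEG solution. Behaviour observed 15 min post-dose and scored: 5 tonic convulsion, 4 catalepsy, 3 prone position/sedation, 2 crawling, 1 decreased locomotion, 0 normal.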

In data set [9] the test system is Mus musculus. Nature of the data set: Toxicity in mouse assessed as sedation at 0.1 to 1 mg/kg, iv measured at 15 mins post compound administration. The format is organism-based. Also noted: dose 0.1-1 mg/kg, route intravenous. The settings on record: in vivo, 0.25 h. Put shortly: as §3

As for `CC(C)(NC(=O)c1cc2c(n(CC3CCCCC3)c1=O)CCCCCC2)C(=O)O`, the Ki at Cannabinoid receptor 1 [1] turned out to be 1350 nM; on Cannabinoid receptor 2 [2], 349 nM.

For `O=C(O)Cc1ccccc1NC(=O)c1cc2c(n(CC3CCCCC3)c1=O)CCCCCC2`, the results for the Ki on Cannabinoid receptor 1 [1] and on Cannabinoid receptor 2 [2] were 548 nM and 46 nM, respectively.

With `O=C(O)c1cnc(NC(=O)c2cc3c(n(CC4CCCCC4)c2=O)CCCCCC3)s1`, the results for the Ki on Cannabinoid receptor 1 [1] and on Cannabinoid receptor 2 [2] were greater than 5000 nM and 885 nM, respectively. The IC50 on Cannabinoid receptor 1 [3] was greater than 2000 nM; on Cannabinoid receptor 2 [4] it was 800 nM.

With `O=C(O)c1ccccc1NC(=O)c1cc2c(n(CC3CCCCC3)c1=O)CCCCCC2`, the results for the Ki at Cannabinoid receptor 1 [1] and at Cannabinoid receptor 2 [2] were 2530 nM and 181 nM, respectively. The results for the IC50 on Cannabinoid receptor 1 [3] and on Cannabinoid receptor 2 [4] were 657 nM and 167 nM, respectively.

Consider `O=C(N[C@@H](Cc1ccccc1)C(=O)O)c1cc2c(n(CC3CCCCC3)c1=O)CCCCCC2`, for which the Ki worked out at 738 nM on Cannabinoid receptor 1 [1] and 33 nM on Cannabinoid receptor 2 [2]. The IC50 at Cannabinoid receptor 1 [3] was found to be 297 nM; at Cannabinoid receptor 2 [4], 126 nM.

As for `O=C(O)Cc1cnc(NC(=O)c2cc3c(n(CC4CCCCC4)c2=O)CCCCCC3)s1`, the Ki on Cannabinoid receptor 1 [1] turned out to be 235 nM; on Cannabinoid receptor 2 [2], 4.6 nM. Also, the values for the IC50 on Cannabinoid receptor 1 [3] and on Cannabinoid receptor 2 [4] were 23 nM and 3.5 nM, respectively. Further, the outcome on Cannabinoid receptor 1 [5] and at Cannabinoid receptor 2 [6] was Active.

As to `O=C(O)Cc1cccc(NC(=O)c2cc3c(n(CC4CCCCC4)c2=O)CCCCCC3)c1`, the Ki came to 2880 nM at Cannabinoid receptor 1 [1] and 120 nM at Cannabinoid receptor 2 [2]. Moreover, the IC50 on Cannabinoid receptor 1 [3] was determined as 997 nM; on Cannabinoid receptor 2 [4], 180 nM.

Consider `O=C(O)c1ccc(CNC(=O)c2cc3c(n(CC4CCCCC4)c2=O)CCCCCC3)cc1`, for which the affinity at Cannabinoid receptor 2 [2], expressed as Ki, was 923 nM.

As for `O=C(N[C@H](C(=O)O)C1CCCCC1)c1cc2c(n(CC3CCCCC3)c1=O)CCCCCC2`, the Ki on Cannabinoid receptor 1 [1] was found to be 3060 nM; at Cannabinoid receptor 2 [2] it was 111 nM. Besides, the IC50 on Cannabinoid receptor 1 [3] is greater than 2000 nM; on Cannabinoid receptor 2 [4], 51 nM.

`O=C(O)Cc1csc(NC(=O)c2cc3c(n(CC4CCCCC4)c2=O)CCCCCC3)n1`: the “inhibition (INH)” value in the data set filed under Mus musculus [7] amounted to 109%. For the same compound, the Activity result in the data set on Mus musculus [8] and in the data set with Mus musculus [9] was “Non-toxic” throughout.

In the case of `O=C(N[C@H](C(=O)O)c1ccccc1)c1cc2c(n(CC3CCCCC3)c1=O)CCCCCC2`, on Cannabinoid receptor 1 [3], the IC50 is greater than 2000 nM. At Cannabinoid receptor 2 [2], this compound registered a Ki of 1.2 nM. Moreover, the outcome at Cannabinoid receptor 1 [5] and at Cannabinoid receptor 2 [6] was Active.

Take `O=C(O)CCc1csc(NC(=O)c2cc3c(n(CC4CCCCC4)c2=O)CCCCCC3)n1`: the Activity result in the data set with Mus musculus [8] and in the data set with Mus musculus [9] was “Non-toxic” each time.

As to `O=C(O)c1cccc(NC(=O)c2cc3c(n(CC4CCCCC4)c2=O)CCCCCC3)c1`, the figures for the Ki at Cannabinoid receptor 1 [1] and at Cannabinoid receptor 2 [2] were 1560 nM and 614 nM, respectively. In addition, the IC50 is 611 nM at Cannabinoid receptor 1 [3] and 268 nM on Cannabinoid receptor 2 [4].

Consider `O=C(O)c1ccc(NC(=O)c2cc3c(n(CC4CCCCC4)c2=O)CCCCCC3)cc1`, for which the figures for the Ki on Cannabinoid receptor 1 [1] and at Cannabinoid receptor 2 [2] were 370 nM and 107 nM, respectively. The figures for the IC50 at Cannabinoid receptor 1 [3] and on Cannabinoid receptor 2 [4] were 291 nM and 38 nM, respectively.

Turning to `O=C(O)c1csc(NC(=O)c2cc3c(n(CC4CCCCC4)c2=O)CCCCCC3)n1`, the Ki at Cannabinoid receptor 1 [1] and on Cannabinoid receptor 2 [2] was greater than 5000 nM in each case. Also, the IC50 on Cannabinoid receptor 1 [3] is greater than 2000 nM.

Consider `CC(C)[C@H](NC(=O)c1cc2c(n(CC3CCCCC3)c1=O)CCCCCC2)C(=O)O`, for which the Ki was 1880 nM on Cannabinoid receptor 1 [1] and 116 nM at Cannabinoid receptor 2 [2].

As to `O=C(N[C@@H](C(=O)O)c1ccccc1)c1cc2c(n(CC3CCCCC3)c1=O)CCCCCC2`, the Ki came out at 69 nM at Cannabinoid receptor 1 [1] and 3 nM on Cannabinoid receptor 2 [2]. Also, the IC50 on Cannabinoid receptor 1 [3] was greater than 2000 nM; at Cannabinoid receptor 2 [4], 4.4 nM. For the same compound, the result at Cannabinoid receptor 1 [5] and on Cannabinoid receptor 2 [6] was Active.

With `O=C(O)Cc1ccc(NC(=O)c2cc3c(n(CC4CCCCC4)c2=O)CCCCCC3)cc1`, the results for the Ki on Cannabinoid receptor 1 [1] and on Cannabinoid receptor 2 [2] were 3990 nM and 74 nM, respectively. Moreover, the values for the IC50 on Cannabinoid receptor 1 [3] and on Cannabinoid receptor 2 [4] were greater than 2000 nM and 96 nM, respectively.
